Laboratory results taken from ChEMBL document CHEMBL1125794, “Synthesis and antihypertensive activity of pyran oxygen and amide nitrogen replacement analogues of the potassium channel activator cromakalim” (1991).

Key:
Format in all cases: functional, Artery
Rattus norvegicus [1] = assay: The compound was tested for the maximum fall in systolic blood pressure 1-6 hr of 10.0 mg/kg oral dose administration in rats
Summary of the method: (§1)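 Conscious spontaneously hypertensive rats of Japanese (Okamoto) strain, 14-24 weeks old, hypertensive if systolic pressure >180 mmHg; groups of six per dose level unless indicated. Oral gavage via esophageal needle as solution or suspension in 1% w/v methylcellulose. Tail-cuff systolic pressure (each value mean of ≥6 recordings) taken predose and at intervals up to 6 h postdose.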

Rattus norvegicus [2] = assay: The compound was tested for the maximum fall in systolic blood pressure 1-6 hr of 3.0 mg/kg oral dose administration in rats; summary of the method: as §1
Rattus norvegicus [3] = assay: The compound was tested for the maximum fall in systolic blood pressure 1-6 hr of 1.0 mg/kg oral dose administration in rats; summary of the method: as §1
Rattus norvegicus [4] = assay: The compound was tested for the maximum fall in systolic blood pressure 1-6 hr of 10 mg/kg oral dose administration in rats; summary of the method: as §1
Rattus norvegicus [5] = assay: The compound was tested for the maximum fall in systolic blood pressure 1-6 hr of 0.3 mg/kg oral dose administration in rats; summary of the method: as §1
Rattus norvegicus [6] = assay: The compound was tested for the maximum fall in systolic blood pressure 1-6 hr of 0.1 mg/kg oral dose administration in rats; summary of the method: as §1
Rattus norvegicus [7] = assay: The compound was tested for the maximum fall in systolic blood pressure 1-6 hr of 3 mg/kg oral dose administration in rats; summary of the method: as §1

| SMILES | Max fall in blood pressure (Rattus norvegicus [1]) [%] | Max fall in blood pressure (Rattus norvegicus [2]) [%] | Max fall in blood pressure (Rattus norvegicus [3]) [%] | further results |
| --- | --- | --- | --- | --- |
| CC1(C)Cc2ccc(C#N)cc2C(NC(=O)c2ccccc2)C1O (centres undefined) | 44 | 16 |  |  |
| CC1(C)C=C(N2CCCC2=O)c2cc(C#N)ccc2N1 | 49 | 29 | 10 |  |
| CC1(C)C=C(N2CCCC2=O)c2cc(Cl)ccc2N1 |  |  |  | Max fall in blood pressure (Rattus norvegicus [4]): 13% |
| CC1(C)Oc2ccc(Cl)cc2C(N2CCCC2=O)C1O (centres undefined) |  |  |  | Max fall in blood pressure (Rattus norvegicus [4]): 37% |
| CC(=O)CC1c2cc(C#N)ccc2OC(C)(C)C1O (centres undefined) | 30 |  | 5 |  |
| CN(C)C(=O)CC1c2cc(C#N)ccc2OC(C)(C)C1O (centres undefined) |  | 51 | 28 |  |
| CNC(=O)NC1c2cc(C#N)ccc2OC(C)(C)[C@H]1O (some centres undefined) |  |  | 61 | Max fall in blood pressure (Rattus norvegicus [5]): 31% |
| CC1(C)C=C(N2CCCC2=O)c2cc(C#N)ccc2O1 |  |  |  | Max fall in blood pressure (Rattus norvegicus [5]): 47%; Max fall in blood pressure (Rattus norvegicus [6]): 12% |
| CC1(C)C=C(N2CCCC2=O)c2cc(Br)ccc2N1 |  |  |  | Max fall in blood pressure (Rattus norvegicus [4]): 4% |
| CC1(C)Oc2ccc(C#N)cc2C(N2CCCC2=O)C1O (centres undefined) [CROMAKALIM] |  |  | 47 | Max fall in blood pressure (Rattus norvegicus [5]): 39% |
| CC1(C)Nc2ccc(Br)cc2C(N2CCCC2=O)C1O (centres undefined) |  |  |  | Max fall in blood pressure (Rattus norvegicus [4]): 6% |
| CNC(=O)NC1c2cc(C#N)ccc2CC(C)(C)C1O (centres undefined) | 52 | 23 |  |  |
| CC1(C)Nc2ccc(Cl)cc2C(N2CCCC2=O)C1O (centres undefined) |  |  |  | Max fall in blood pressure (Rattus norvegicus [4]): 8% |
| CN1CCC(C2c3cc(C#N)ccc3OC(C)(C)C2O)C1=O (centres undefined) | 21 |  |  | Max fall in blood pressure (Rattus norvegicus [7]): 10% |
| CC(=O)NC1c2cc(C#N)ccc2OC(C)(C)C1O (centres undefined) |  | 47 | 67 | Max fall in blood pressure (Rattus norvegicus [6]): 18% |
| CC1(C)Nc2ccc(C#N)cc2C(N2CCCC2=O)C1O (centres undefined) | 39 | 26 |  | Max fall in blood pressure (Rattus norvegicus [4]): 9% |
| CNC(=O)CC1c2cc(C#N)ccc2OC(C)(C)C1O (centres undefined) |  | 9 |  |  |
| CC(=O)NC1c2cc(C#N)ccc2CC(C)(C)C1O (centres undefined) |  | 34 | 22 |  |
| CC1(C)Oc2ccc(C#N)cc2C(NC(=O)c2ccccc2)C1O (centres undefined) | 41 |  |  | Max fall in blood pressure (Rattus norvegicus [5]): 16% |
| CC1(C)C=C(N2CCCC2=O)c2cc(C#N)ccc2C1 |  | 50 | 23 |  |
| CC1(C)Cc2ccc(C#N)cc2C(N2CCCC2=O)C1O (centres undefined) | 32 | 29 |  |  |
